In brackets after ≈: the same amount, converted by molar mass. Activity calls are given as the source filed them. The rule behind the calls is not given here.
Experiments:
Format in all cases: functional
Staphylococcus aureus [1] = assay: Antimicrobial activity against Staphylococcus aureus 2079 at 35 degC after 18 to 24 hrs by NCCLS method based antimicrobial assay; settings: for MBC: read-out: MBC99.9
Escherichia coli [2] = assay: Antimicrobial activity against Escherichia coli 2109 at 35 degC after 18 to 24 hrs by NCCLS method based antimicrobial assay; settings: for MBC: read-out: MBC99.9
Bacillus subtilis [3] = assay: Antimicrobial activity against Bacillus subtilis 2250 at 35 degC after 18 to 24 hrs by NCCLS method based antimicrobial assay; settings: for MBC: read-out: MBC99.9
Pseudomonas aeruginosa [4] = assay: Antimicrobial activity against Pseudomonas aeruginosa 2036 at 128 ug/disc at 35 degC after 24 hrs by agar-well diffusion assay; settings: for zone of inhibition at 128 µg/disc: Pseudomonas aeruginosa, 2036, 24 h, read-out: DIZ
Summary of the method: (§1)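 Agar-well diffusion: 24 h bacterial cultures adjusted to 0.5 McFarland (1.5 × 10⁸ CFU/mL) and mixed into molten Mueller-Hinton agar before pouring. 6 mm wells punched and each filled with 50 µL of compound stock or control. Plates incubated 35 °C for 24 h. Zone of growth inhibition diameter measured with vernier caliper.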

Aspergillus niger [5] = assay: Ratio of MFC99.9 to MIC90 for Aspergillus niger 545 at 35 degC after 48 hrs by CLSI method based antimicrobial assay
Summary of the method: (§2)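 Broth microdilution following CLSI guidelines over 256 to 1 µg/mL. MIC90 is the lowest concentration completely inhibiting growth. For MFC, 0.1 mL from each tube spread on agar and CFU counted after 48 h at 35 °C; MFC is lowest concentration killing 99.9% of inoculum. MFC/MIC ratio calculated: […], ≤4 as fungicidal.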

Candida albicans [6] = assay: Ratio of MFC99.9 to MIC90 for Candida albicans 3471 at 35 degC after 48 hrs by CLSI method based antimicrobial assay; summary of the method: as §2
Bacillus subtilis [7] = assay: Antimicrobial activity against Bacillus subtilis 2250 at 128 ug/disc at 35 degC after 24 hrs by agar-well diffusion assay; settings: for zone of inhibition at 128 µg/disc: Bacillus subtilis, 2250, 24 h, read-out: DIZ; summary of the method: as §1
Candida albicans [8] = assay: Antimicrobial activity against Candida albicans 3471 at 35 degC after 48 hrs by CLSI method based antimicrobial assay; settings: Candida albicans, 3471, 48 h; for MFC: read-out: MFC99.9; summary of the method: as §2
Candida albicans [9] = assay: Antimicrobial activity against Candida albicans 3471 at 128 ug/disc at 37 degC after 24 to 72 hrs by agar-well diffusion assay; settings: read-out: DIZ
Summary of the method: (§3)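 Potato dextrose agar base plates overlaid with seeded agar cooled to 40 °C and inoculated with spores from 10-day cultures, final 1 × 10⁶ spores/mL. Compounds dissolved in DMSO at 128 µg/mL and applied on 6 mm filter-paper discs placed on chilled seeded medium. Nystatin positive control, DMSO negative control. Incubation 24–72 h at 37 °C. Inhibition zone diameter read by vernier caliper.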

Pseudomonas aeruginosa [10] = assay: Antimicrobial activity against Pseudomonas aeruginosa 2036 at 35 degC after 18 to 24 hrs by NCCLS method based antimicrobial assay; settings: for MBC: read-out: MBC99.9
Escherichia coli [11] = assay: Antimicrobial activity against Escherichia coli 2109 at 128 ug/disc at 35 degC after 24 hrs by agar-well diffusion assay; settings: for zone of inhibition at 128 µg/disc: Escherichia coli, 2109, 24 h, read-out: DIZ; summary of the method: as §1
Aspergillus niger [12] = assay: Antimicrobial activity against Aspergillus niger 545 at 35 degC after 48 hrs by CLSI method based antimicrobial assay; settings: Aspergillus niger, 545, 48 h; for MFC: read-out: MFC99.9; summary of the method: as §2
Aspergillus niger [13] = assay: Antimicrobial activity against Aspergillus niger 545 at 128 ug/disc at 37 degC after 24 to 72 hrs by agar-well diffusion assay; settings: read-out: DIZ; summary of the method: as §3
Staphylococcus aureus [14] = assay: Antimicrobial activity against Staphylococcus aureus 2079 at 128 ug/disc at 35 degC after 24 hrs by agar-well diffusion assay; settings: for zone of inhibition at 128 µg/disc: Staphylococcus aureus, 2079, 24 h, read-out: DIZ; summary of the method: as §1

`Fc1ccc(-c2csc(N/N=C(/Cn3nnc4ccccc43)c3ccc(Cl)cc3)n2)cc1` gave an MIC (Staphylococcus aureus [1]) of 64 µg/mL (≈ 138 µM), an MBC (Staphylococcus aureus [1]) of 32 µg/mL (≈ 69.1 µM) and an MIC (Escherichia coli [2]) of 64 µg/mL (≈ 138 µM). It also gave an MBC (Escherichia coli [2]) of 128 µg/mL (≈ 276 µM), an MIC (Bacillus subtilis [3]) of 128 µg/mL (≈ 276 µM) and an MBC (Bacillus subtilis [3]) of 128 µg/mL (≈ 276 µM). It also gave a zone of inhibition at 128 µg/disc (Pseudomonas aeruginosa [4]) of 14.3 mm, a Ratio (Aspergillus niger [5]) of 2 and a Ratio (Candida albicans [6]) of 4. The zone of inhibition at 128 µg/disc (Bacillus subtilis [7]) was 16.9 mm, the MIC (Candida albicans [8]) was 16 µg/mL (≈ 34.6 µM) and the MFC (Candida albicans [8]) was 64 µg/mL (≈ 138 µM). The zone of inhibition at 128 µg/disc (Candida albicans [9]) was 21.3 mm, the MIC (Pseudomonas aeruginosa [10]) was 128 µg/mL (≈ 276 µM) and the MBC (Pseudomonas aeruginosa [10]) was 256 µg/mL (≈ 553 µM). For the same compound, the zone of inhibition at 128 µg/disc (Escherichia coli [11]) was 17.6 mm, the MIC (Aspergillus niger [12]) was 16 µg/mL (≈ 34.6 µM) and the MFC (Aspergillus niger [12]) was 32 µg/mL (≈ 69.1 µM). The zone of inhibition at 128 µg/disc (Aspergillus niger [13]) was 20.1 mm and the zone of inhibition at 128 µg/disc (Staphylococcus aureus [14]) was 24.7 mm.

In the case of `O=[N+]([O-])c1ccc(/C(Cn2nnc3ccccc32)=N\Nc2nc(-c3ccc(F)cc3)cs2)cc1`, the MIC (Staphylococcus aureus [1]) is reported as 32 µg/mL (≈ 67.6 µM), the MBC (Staphylococcus aureus [1]) is reported as 64 µg/mL (≈ 135 µM) and the MBC99.9 (Escherichia coli [2]) is reported as “inactive”. For the same compound, the MIC (Escherichia coli [2]) was “inactive”, the MBC99.9 (Bacillus subtilis [3]) was “inactive” and the MIC (Bacillus subtilis [3]) was “inactive”. For the same compound, the zone of inhibition at 128 µg/disc (Pseudomonas aeruginosa [4]) was 20.7 mm, the Ratio (Aspergillus niger [5]) was 2 and the Ratio (Candida albicans [6]) was 2. The “diameter of the inhibition zone (DIZ)” value (Bacillus subtilis [7]) was “inactive”, the MIC (Candida albicans [8]) was 128 µg/mL (≈ 270 µM) and the MFC (Candida albicans [8]) was 256 µg/mL (≈ 541 µM). The zone of inhibition at 128 µg/disc (Candida albicans [9]) was 12.2 mm, the MIC (Pseudomonas aeruginosa [10]) was 32 µg/mL (≈ 67.6 µM) and the MBC (Pseudomonas aeruginosa [10]) was 32 µg/mL (≈ 67.6 µM). The “diameter of the inhibition zone (DIZ)” value (Escherichia coli [11]) was “inactive”, the MIC (Aspergillus niger [12]) was 32 µg/mL (≈ 67.6 µM) and the MFC (Aspergillus niger [12]) was 64 µg/mL (≈ 135 µM). It also gave a zone of inhibition at 128 µg/disc (Aspergillus niger [13]) of 17.8 mm and a zone of inhibition at 128 µg/disc (Staphylococcus aureus [14]) of 26.5 mm.

`Clc1ccc(/C(Cn2nnc3ccccc32)=N\Nc2nc(-c3ccc(Br)cc3)cs2)cc1` was tested, and the MBC99.9 (Staphylococcus aureus [1]) was “inactive”, the MIC (Staphylococcus aureus [1]) was “inactive” and the MBC99.9 (Escherichia coli [2]) was “inactive”. For the same compound, the MIC (Escherichia coli [2]) was “inactive”, the MIC (Bacillus subtilis [3]) was 128 µg/mL (≈ 244 µM) and the MBC (Bacillus subtilis [3]) was 256 µg/mL (≈ 489 µM). The “diameter of the inhibition zone (DIZ)” value (Pseudomonas aeruginosa [4]) was “inactive”, the Ratio (Aspergillus niger [5]) was 1 and the Ratio (Candida albicans [6]) was 4. The zone of inhibition at 128 µg/disc (Bacillus subtilis [7]) was 13.8 mm, the MIC (Candida albicans [8]) was 32 µg/mL (≈ 61.1 µM) and the MFC (Candida albicans [8]) was 128 µg/mL (≈ 244 µM). The zone of inhibition at 128 µg/disc (Candida albicans [9]) was 18 mm, the MBC99.9 (Pseudomonas aeruginosa [10]) was “inactive” and the MIC (Pseudomonas aeruginosa [10]) was “inactive”. For the same compound, the “diameter of the inhibition zone (DIZ)” value (Escherichia coli [11]) was “inactive”, the MIC (Aspergillus niger [12]) was 64 µg/mL (≈ 122 µM) and the MFC (Aspergillus niger [12]) was 64 µg/mL (≈ 122 µM). The zone of inhibition at 128 µg/disc (Aspergillus niger [13]) was 15.2 mm and the “diameter of the inhibition zone (DIZ)” value (Staphylococcus aureus [14]) was “inactive”.

With `O=[N+]([O-])c1ccc(/C(Cn2nnc3ccccc32)=N\Nc2nc(-c3cc(C(F)(F)F)cc(C(F)(F)F)c3)cs2)cc1` the MBC99.9 (Staphylococcus aureus [1]) was “inactive”, the MIC (Staphylococcus aureus [1]) was “inactive” and the MIC (Escherichia coli [2]) was 128 µg/mL (≈ 216 µM). The MBC (Escherichia coli [2]) was 256 µg/mL (≈ 433 µM), the MBC99.9 (Bacillus subtilis [3]) was “inactive” and the MIC (Bacillus subtilis [3]) was “inactive”. The “diameter of the inhibition zone (DIZ)” value (Pseudomonas aeruginosa [4]) was “inactive”, the Ratio (Aspergillus niger [5]) was 2 and the Ratio (Candida albicans [6]) was 2. The “diameter of the inhibition zone (DIZ)” value (Bacillus subtilis [7]) was “inactive”, the MIC (Candida albicans [8]) was 128 µg/mL (≈ 216 µM) and the MFC (Candida albicans [8]) was 256 µg/mL (≈ 433 µM). The zone of inhibition at 128 µg/disc (Candida albicans [9]) was 19 mm, the MBC99.9 (Pseudomonas aeruginosa [10]) was “inactive” and the MIC (Pseudomonas aeruginosa [10]) was “inactive”. For the same compound, the zone of inhibition at 128 µg/disc (Escherichia coli [11]) was 15 mm, the MIC (Aspergillus niger [12]) was 32 µg/mL (≈ 54.1 µM) and the MFC (Aspergillus niger [12]) was 64 µg/mL (≈ 108 µM). For the same compound, the zone of inhibition at 128 µg/disc (Aspergillus niger [13]) was 17.9 mm and the “diameter of the inhibition zone (DIZ)” value (Staphylococcus aureus [14]) was “inactive”.

With `Fc1ccc(/C(Cn2nnc3ccccc32)=N\Nc2nc(-c3cc(C(F)(F)F)cc(C(F)(F)F)c3)cs2)cc1` the MIC (Staphylococcus aureus [1]) was 128 µg/mL (≈ 227 µM), the MBC (Staphylococcus aureus [1]) was 128 µg/mL (≈ 227 µM) and the MBC99.9 (Escherichia coli [2]) was “inactive”. The MIC (Escherichia coli [2]) was “inactive”, the MIC (Bacillus subtilis [3]) was 32 µg/mL (≈ 56.7 µM) and the MBC (Bacillus subtilis [3]) was 64 µg/mL (≈ 113 µM). The “diameter of the inhibition zone (DIZ)” value (Pseudomonas aeruginosa [4]) was “inactive”, the Ratio (Aspergillus niger [5]) was 4 and the Ratio (Candida albicans [6]) was 2. It also gave a zone of inhibition at 128 µg/disc (Bacillus subtilis [7]) of 24.1 mm, an MIC (Candida albicans [8]) of 32 µg/mL (≈ 56.7 µM) and an MFC (Candida albicans [8]) of 64 µg/mL (≈ 113 µM). For the same compound, the zone of inhibition at 128 µg/disc (Candida albicans [9]) was 17.4 mm, the MBC99.9 (Pseudomonas aeruginosa [10]) was “inactive” and the MIC (Pseudomonas aeruginosa [10]) was “inactive”. For the same compound, the “diameter of the inhibition zone (DIZ)” value (Escherichia coli [11]) was “inactive”, the MIC (Aspergillus niger [12]) was 32 µg/mL (≈ 56.7 µM) and the MFC (Aspergillus niger [12]) was 128 µg/mL (≈ 227 µM). It also gave a zone of inhibition at 128 µg/disc (Aspergillus niger [13]) of 17.5 mm and a zone of inhibition at 128 µg/disc (Staphylococcus aureus [14]) of 19.2 mm.

— ChEMBL document CHEMBL2021913, “Synthesis and biological evaluation of some novel thiazole substituted benzotriazole derivatives” (2012)
